KCNK9 block = human KCNK9 channel inhibition; HEK293 KCNK9, FluxOR thallium flux fluorescence; hits give low values; Q9NPC2; AID 488922; 1.2% of 310,000 active; B-score at 10 µM;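 active = ratio B-score over 3 SD below the library mean, with starting fluorescence within 5 SD of its mean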;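 also: negative B-score means less thallium flux so channel inhibition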
KCNQ1 inh = human KCNQ1 channel inhibition; P51787; CHO-K1 KCNQ1, FluxOR thallium flux fluorescence; hits give high values; B-score at 10 µM; 1.3% of 310,000 active; AID 2642;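 active = compounds whose thallium flux B-score, printed positive for inhibition, exceeds three library SD while starting fluorescence stays within three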;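 also: channel opened by potassium depolarization with thallium stimulus after 20 min compound exposure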
Kir21 inh = Kir2.1 (mouse) channel inhibition | B-score at 10 µM | 0.85% of 310,000 active | HEK293-Kir2.1, FluxOR thallium flux fluorescence; hits give low values | P35561;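 active = fluorescence ratio B-score at or below minus 3 SD of library scores, with starting-brightness B-score within 2 SD, cut at about -4.2 in these data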;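 also: channel flux triggered by added potassium and thallium sulfate stimulus; B-score of peak minus minimum fluorescence over baseline after thallium stimulus; more negative B-score means stronger Kir2.1 block with less thallium influx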
Target sequence (P35561 whole entry, looked up): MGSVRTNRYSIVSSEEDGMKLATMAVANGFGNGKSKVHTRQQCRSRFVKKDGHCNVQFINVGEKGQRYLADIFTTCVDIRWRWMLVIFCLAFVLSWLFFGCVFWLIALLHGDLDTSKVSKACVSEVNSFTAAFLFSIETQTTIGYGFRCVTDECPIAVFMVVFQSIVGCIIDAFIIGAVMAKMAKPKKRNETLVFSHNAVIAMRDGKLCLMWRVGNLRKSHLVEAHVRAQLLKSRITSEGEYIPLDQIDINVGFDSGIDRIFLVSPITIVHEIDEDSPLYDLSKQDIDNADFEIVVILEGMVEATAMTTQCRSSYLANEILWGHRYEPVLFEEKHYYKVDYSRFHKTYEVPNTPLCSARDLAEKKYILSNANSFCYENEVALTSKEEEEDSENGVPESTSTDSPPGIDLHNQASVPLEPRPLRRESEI
hERG rescue = shields human hERG channel from block by proarrhythmic agents | CHO-hERG, FluxOR thallium flux, dofetilide IC70 present | activation (rescue from dofetilide block), less the hit threshold, % at 10 µM | Q12809 | 0.51% of 310,000 active;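 active = activation above the mean of controls blocked by dofetilide plus 5 SD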;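 also: thallium influx through hERG after potassium depolarization seen as dye fluorescence rise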
KCNK3 block = human KCNK3 channel inhibition, primary screen | O14649 | CHO-KCNK3 thallium flux, FluxOR fluorescence; hits give low values | B-score at 10 µM | 0.84% of 340,000 active;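 active = B-score under library mean minus 4 SD, starting fluorescence ratio at most library mean plus 5 SD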;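 also: more negative B-score means stronger inhibition of thallium flux through KCNK3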
KCNQ1 pot = human KCNQ1 channel potentiation or activation | CHO-K1 KCNQ1, thallium flux FluxOR fluorescence; hits give high values | 0.35% of 310,000 active | P51787 | AID 2648 | B-score at 10 µM;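 active = fluorescence ratio B-score, a plate-corrected score, at least three library SD, with initial intensity B-score within 5 SD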
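System: CHO-K1 cells stably expressing KCNQ1 / Medium: assay buffer for compound exposure, DMSO matched across wells / Reagent: thallium- and potassium-containing depolarizing buffer / Compound: one concentration, matched DMSO / Incubation: 20 min compound pretreatment at room temperature / Measured by: kinetic FluxOR fluorescence, 10 s baseline plus 110 s post-stimulus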
KCNK9 inh conf = human KCNK9 inhibitor confirmation | shares compounds with KCNK9 block | HEK293 KCNK9 cells, FluxOR thallium flux fluorescence | inhibition, % at 10 µM | 43% of 4,900 active | AID 492992;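 active = thallium signal inhibited by more than 5 SD of the compound-free buffer control wells, on both duplicate plates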;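 also: 0% = assay buffer control wells without compound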
Kir21 sel = mouse Kir2.1 off-target activity of KCNK9 modulators; shares compounds with KCNK9 block; inhibition, % at 10 µM; Kir2.1 cells, FluxOR thallium flux fluorescence; 4% of 4,900 active;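 active = thallium signal drop more than 5 SD beyond the mean of the no-compound control wells, seen in both duplicate plates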;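 also: signal is fluorescence rise after thallium addition divided by baseline fluorescence; plate controls were assay buffer only for no effect and full block by chlorpromazine control for full effect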
KCNK9 uninduced = second check of KCNK9 modulator effects in non-induced HEK293 cells; inhibition, % at 10 µM; FluxOR thallium flux; 40% of 4,900 active; shares compounds with KCNK9 block;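 active = thallium signal drop beyond 5 SD of the untreated control mean, on both duplicate plates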;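 also: plate controls were buffer only IC0 wells for no effect and SID17386958 at its maximal inhibitory level for full effect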
KCNK3 confirm = human KCNK3 channel inhibition, confirmation assay. ratio percent of control, % at 10 µM. shares compounds with KCNK3 block. AID 651638. CHO-KCNK3 thallium flux, FluxOR fluorescence; 0% buffer, 100% carvedilol maximal block. 99% of 2,400 active;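 active = ratio percent of control, averaged over triplicates, above buffer control mean plus 5 SD, cut at about 64% in these data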;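 also: ratio is the fluorescence rise from min to max over baseline after thallium stimulus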
KCNK3 uninduced = counter-screen for KCNK3 inhibitors: effect in non-induced cells | thallium flux ratio (lower = more inhibition) at 10 µM | non-induced KCNK3 parental cells, FluxOR thallium flux; hits give low values | shares compounds with KCNK3 block | 40% of 2,400 active;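 active = thallium flux ratio, averaged over three wells, more than 5 SD below the buffer control mean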;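 also: host cells are CHO cells without KCNK3 induction; ratio is peak minus trough fluorescence over baseline then normalized to buffer controls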
* hit, by the source's call; i = inactive; . = not tested or not shown. The list is not random: actives were taken first. Their share in the collection is about 3.7%.

SMILES	KCNK9 block	KCNQ1 inh	Kir21 inh	hERG rescue	KCNK3 block	KCNQ1 pot	KCNK9 inh conf	Kir21 sel	KCNK9 uninduced	KCNK3 confirm	KCNK3 uninduced
Cc1ccc2[nH]c(C(=O)NN=C3CCCCC3)c(-c3ccccc3)c2c1	i	i	-0.02	-3.7	i	i	.	.	.	.	.
COc1ccc(-c2n(Cc3ccccc3)c3ccccc3[n+]2Cc2ccccc2)cc1	-10.7*	8*	-1.38	-11.3	i	i	i	43.0%*	i	.	.
Cc1ccc(COn2c(-c3ccc(Cl)cc3Cl)nc3ncccc32)cc1	-11.2*	i	-5.12*	-15.3	-9.6*	i	55.5%*	i	42.0%*	120.0*	0.146*
Fc1ccccc1OCC1CCCN(Cc2nc(CC3CC3)no2)C1 (configuration not stated)	i	i	0.06	-8.9	i	i	i	i	i	.	.
CN1CCN(S(=O)(=O)c2ccc3c(c2)NC(=O)CS3)CC1	i	i	-1.79	-0.7	i	i	.	.	.	.	.
Cc1ccc(S(=O)(=O)n2nc(OC(=O)c3ccccc3C)cc2N)cc1	-17.9*	i	0.03	-2.0	-14.7*	i	69.5%*	i	74.5%*	116.7*	i
Cc1noc(C)c1S(=O)(=O)N(Cc1ccccc1)C(C)C	i	i	-1.17	-8.7	i	i	.	.	.	.	.
COc1ccc(NC(=O)CSc2nnc(NC(=O)c3ccccc3C(=O)O)s2)cc1	i	i	-1.02	-10.6	i	i	.	.	.	.	.
Nc1nnc(CSCc2ccc(Cl)cc2Cl)s1	i	i	-0.71	-4.2	i	i	.	.	.	.	.
COc1ccc(CNC(=O)C(=O)NCC2OCCN2S(=O)(=O)c2ccc3c(c2)OCCO3)cc1 (configuration not stated)	i	i	-0.34	-11.3	i	i	.	.	.	.	.
Oc1cccc(C(Nc2nccs2)c2ccc3cccnc3c2O)c1 (configuration not stated)	i	i	-0.56	-16.9	i	i	i	i	i	.	.
O=C(Cn1c(=O)n(Cc2ccco2)c(=O)c2ccccc21)Nc1cccc(Cl)c1	i	i	2.19	-3.2	-14*	i	.	.	.	97.7*	i
N#CC1=C(N)n2c(s/c(=C\c3cccs3)c2=O)=C(C#N)C1c1cccs1 (configuration not stated)	-11.1*	i	1.21	-8.7	-9.44*	i	26.5%*	i	39.0%*	96.0*	0.154*
CN(c1ccccc1)S(=O)(=O)c1cccc(NC(=O)CN2CCCc3ccccc32)c1	-11.1*	i	-0.61	-7.8	-9.78*	i	49.5%*	i	24.0%*	113.0*	i
COc1ccccc1/C=C1\SC(=S)N(CCC(=O)Nc2cccc(O)c2)C1=O	i	i	-0.1	0.7	i	i	.	.	.	.	.
CS(=O)(=O)c1ccc(S(=O)(=O)N2CCC(CO)(CCCc3ccccc3)CC2)cc1	i	i	0.78	-6.2	i	i	.	.	.	.	.
CCc1c(C)nc2cc(-c3ccc(OC)c(OC)c3)nn2c1N1CCC(C)CC1	i	i	0.13	-15.9	-8.94*	i	.	.	.	103.7*	i
Cn1c(-c2c(N)n(CCCc3ccccc3)c3nc4ccccc4nc23)nc2ccccc21	i	i	-1.32	-19.1	-9.17*	i	.	.	.	126.0*	0.151*
O=C(c1ccccc1Br)N1N=C(c2ccccc2)CC1c1ccccc1F (configuration not stated)	i	i	1.71	-0.7	i	i	.	.	.	.	.
CCCCCCNC(=O)CC(c1ccccc1)c1cc(Br)ccc1O (configuration not stated)	-11*	i	0.67	-10.1	-9.84*	i	51.0%*	i	31.5%*	118.7*	0.148*
Nc1c(C(=O)c2ccccc2)oc2ccccc12	i	i	2.45	-7.5	i	i	.	.	.	.	.
CCOc1ccccc1NC(=O)CN(C)S(=O)(=O)c1ccc(OC)c(C)c1	-15*	i	-1.29	-1.4	i	i	50.0%*	i	i	94.7*	i
Cc1noc(C)c1COC(=O)C1CCN(S(=O)(=O)c2ccc(F)cc2)CC1	.	.	.	.	i	.	.	.	.	.	.
Cc1ccccc1NC(=O)CCCC(=O)c1ccccc1	i	i	0.03	-7.7	i	i	.	.	.	.	.
C=CCn1c(COc2ccccc2F)nnc1SCC(=O)Nc1cc(C)on1	i	i	-1.13	-9.3	i	i	.	.	.	.	.
SMILES	KCNK9 block	KCNQ1 inh	Kir21 inh	hERG rescue	KCNK3 block	KCNQ1 pot	KCNK9 inh conf	Kir21 sel	KCNK9 uninduced	KCNK3 confirm	KCNK3 uninduced
COC(=O)[C@@]1(Cc2ccccc2)[C@H]2C(=O)N(C)C(=O)[C@H]2[C@H]2CN=C(SCc3ccc(Cl)cc3)N21	.	.	.	.	i	.	.	.	.	.	.
COc1cccc(NC(=O)Nc2cc(C(=O)O)ccc2C)c1	i	i	-0.48	-6.4	i	i	.	.	.	.	.
CC1=NN(c2ccccc2)C(=O)/C1=C\c1ccc(Oc2ccc([N+](=O)[O-])cc2[N+](=O)[O-])cc1	i	i	1.83	-0.2	i	i	i	i	i	.	.
Clc1ccc(-c2nc3cnccn3c2Nc2ccc3c(c2)OCO3)cc1	-11.6*	i	2.35	-15.3	-9.74*	i	60.0%*	i	24.5%*	105.0*	i
COC(=O)C1=C(C)N(Cc2ccccc2)C(=S)N[C@H]1c1cccc(F)c1	i	i	-0.04	-12.3	i	i	.	.	.	.	.
CN(C)S(=O)(=O)c1ccc(N2CCCC2)c(C(=O)NC2CCCCC2)c1	i	i	1.06	-13.4	i	i	i	i	i	.	.
COc1ccc(S(=O)(=O)N2CCOC2CNC(=O)C(=O)NCCCN2CCOCC2)cc1C (configuration not stated)	i	i	-0.25	1.7	i	i	.	.	.	.	.
O=C(Nc1cccc(S(=O)(=O)N2CCCCCC2)c1)C1CCN(C(=O)c2ccc(F)cc2)CC1	i	i	0.03	-16.7	i	i	i	i	i	.	.
O=C(c1cn2ccccc2n1)N1CCCC(Nc2ccc(F)c(F)c2)C1 (configuration not stated)	i	i	0.55	-4.6	i	i	.	.	.	.	.
CCOC(=O)c1nc(C)nc(Sc2n[nH]c(-c3cc(C(F)(F)F)cc(C(F)(F)F)c3)n2)c1C	i	6*	-0.29	-11.0	-9.4*	i	.	.	.	102.3*	0.117*
